Shown are actives, neighbours in structure and some others; about 3.5% of the full set was active somewhere.
RGS4 act: RGS4 potentiators or activators, primary screen, cell-based, HEK293 M3R inducible RGS4, calcium flux | carbachol calcium flux Fluo4; stronger effect = lower value | B-score at 10 µM | AID 463111, 2010 | actives 0.92% (n = 310,000);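 active = B-score of the integrated calcium signal more than 4 SD below the library mean, with starting fluorescence not abnormally high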;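 note: negative B-score means reduced calcium response which marks RGS4 activation or potentiation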
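System: HEK293 FlpIn-TREx cells, stable M3R, doxycycline-inducible RGS4. Timing: overnight RGS4 induction, 30 min dye load 37 °C, 20 min compound RT. Also added: carbachol, ECmax concentration. Measured by: Fluo4 fluorescence kinetic imaging of calcium. Evaluation: integrated calcium ratio converted to B score.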
RGS4 inh: RGS4 inhibitors, primary screen, cell-based, HEK293 M3R inducible RGS4, calcium flux; B-score at 10 µM; Fluo-4 calcium flux; stronger effect = higher value; triggered by carbachol at its EC20; actives 0.45% (n = 310,000); Regulator of G-protein signaling 4 (Homo sapiens), P49798;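 active = B-score, a plate-corrected calcium signal, over three deviations above library mean, with baseline fluorescence within five deviations of library mean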;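 note: RGS4 expression induced by doxycycline in cells with stable M3 receptor; B-score is computed from the integrated fluorescence ratio over baseline after carbachol; higher B-score means a larger calcium signal and so more RGS4 inhibition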
Target sequence (P49798 whole entry, looked up): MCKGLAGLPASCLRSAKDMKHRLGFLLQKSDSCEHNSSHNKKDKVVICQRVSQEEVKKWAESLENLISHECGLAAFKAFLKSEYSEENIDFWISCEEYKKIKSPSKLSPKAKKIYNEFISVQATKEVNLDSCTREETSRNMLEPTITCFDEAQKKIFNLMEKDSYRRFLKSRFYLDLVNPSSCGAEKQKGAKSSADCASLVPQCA
MrgX1 ag: agonists of human MrgX1 receptor, primary screen, HEK293 cells, Fluo-4 calcium flux. Mas-related G-protein coupled receptor member X1 (Homo sapiens), Q96LB2. Fluo-4 calcium fluorescence, agonist mode; stronger effect = higher value. B-score at 10 µM. actives 0.44% (n = 310,000);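 active = calcium response B-score plate-corrected fluorescence ratio at least 3 library SD, with starting fluorescence B-score inside 5 SD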
Target sequence (Q96LB2 whole entry, looked up): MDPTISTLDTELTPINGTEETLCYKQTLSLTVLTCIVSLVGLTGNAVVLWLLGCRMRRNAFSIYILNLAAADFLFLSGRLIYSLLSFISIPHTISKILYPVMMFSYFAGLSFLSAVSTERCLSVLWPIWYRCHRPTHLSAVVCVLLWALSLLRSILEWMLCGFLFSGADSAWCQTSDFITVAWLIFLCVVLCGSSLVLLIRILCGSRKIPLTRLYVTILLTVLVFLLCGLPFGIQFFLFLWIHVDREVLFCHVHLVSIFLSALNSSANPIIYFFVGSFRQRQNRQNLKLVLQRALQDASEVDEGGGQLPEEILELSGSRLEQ
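times = overnight plating, then 30 min 37 °C plus 30 min room-temperature dye loading | assay system = stable human MrgX1 HEK293 cell line | input = fifteen thousand cells per well | signal = kinetic calcium dye fluorescence, Fluo-4 NW | dosing = compound delivered in addition one of three | read-out = B-scored fluorescence response ratio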
MrgX1 antagonist: antagonists of human MrgX1 receptor, primary screen, HEK293 cells, Fluo-4 calcium flux; BAM8-22 antagonism; stronger effect = lower value; B-score at 10 µM; actives 1.3% (n = 310,000); AID 588676, 2011;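 active = calcium-response B-score plate-corrected more than 3 library SD below zero, starting fluorescence within 5 deviations, no agonist response on first addition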;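 note: peak minus trough fluorescence over baseline after final BAM8-22 challenge near maximal dose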
MrgX1 allo act: positive allosteric modulators of MrgX1, primary screen, HEK293 cells, Fluo-4 calcium flux; B-score at 10 µM; actives 0.63% (n = 310,000); AID 588675, 2011; Mas-related G-protein coupled receptor member X1 (Homo sapiens), Q96LB2; FDSS; stronger effect = higher value;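 active = plate-corrected calcium response at least 3 library SD above typical, normal starting fluorescence, not activating the receptor alone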;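 note: compound read alongside a low EC10 to EC30 dose of BAM8-22 agonist; peak minus trough fluorescence over baseline measured at the second addition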
RGS4 act valid: reduced carbachol calcium response, RGS4-induced M3R cells, confirmation, RGS4 activator project, cell-based, HEK293 M3R/RGS4 inducible, calcium flux, duplicate | shares compounds with RGS4 act | carbachol calcium flux Fluo4 | inhibition, % at 10 µM | actives 89% (n = 1,100) | AID 602282, 2012;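 active = inhibition above 3 SD of the buffer control wells, cut at about 41% in these data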;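 note: signal is the integrated peak-minus-minimum Fluo4 fluorescence over baseline ratio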
RGS4 act ctr: RGS4 activator counter-screen hit in non-induced cells. shares compounds with RGS4 act. HEK293 M3R non-induced RGS4, Fluo4 calcium flux; after carbachol challenge at its EC90. inhibition, % at 10 µM. actives 82% (n = 1,100);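 active = inhibition exceeding 3 SD of buffer-only control wells, cut at about 26% in these data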;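 note: percent drop in integrated peak-minus-baseline over baseline Fluo4 ratio after carbachol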
* = called active by the depositor; i = inactive; / = not tested or not shown.

SMILES	RGS4 act	RGS4 inh	MrgX1 ag	MrgX1 antagonist	MrgX1 allo act	RGS4 act valid	RGS4 act ctr
Cc1[nH]n(-c2ccccc2)c(=O)c1C(c1ccc(O)c([N+](=O)[O-])c1)c1c(C)[nH]n(-c2ccccc2)c1=O	i	5.1*	i	i	i	/	/
COc1cc(C(C)=O)ccc1OCC(=O)OCCCOC(=O)COc1ccc(C(C)=O)cc1OC	i	i	i	i	i	/	/
Cc1cccc(NC(=O)Cn2cc(C(=O)C3CC3)c3ccccc32)c1C	i	i	i	i	i	/	/
CCOC(=O)c1[nH]ncc1CN1CCc2ccc(NC(=O)C3CCCO3)cc2C1 (stereo unspecified)	i	i	i	i	i	/	/
O=C1/C(=N/n2cnnc2)c2ccccc2N1Cc1ccccc1	i	i	45*	i	i	/	/
COc1cc(C(=O)Nc2ccc3c(c2)N(C(=O)CCN(C)C)c2ccccc2CC3)cc(OC)c1OC	-12*	i	i	i	i	92*	79*
Cc1cc(O)c2c(-c3ccccc3)cc(=O)oc2c1	/	/	44*	i	i	/	/
N=c1c2c(-c3ccccc3)c(-c3ccccc3)n(Cc3ccccc3)c2ncn1CCCn1ccnc1	i	i	i	i	i	/	/
O=C1c2oc3ccccc3c(=O)c2C(c2cccc(O)c2)N1CCCN1CCOCC1 (stereo unspecified)	-8.9*	i	i	i	i	85*	37*
CC(C)(C)c1ccc(OCC(=O)N/N=C/c2ccsc2)cc1	i	i	i	i	i	/	/
Cc1c(CC(=O)O)c(=O)oc2cc3c(cc12)CCC(C)(C)O3	i	i	i	i	i	/	/
Cc1ccc(-n2nc3c(=O)n(CC(=O)NCCCc4ccccc4)nc(C)c3c2C)cc1	i	i	i	i	i	/	/
COc1ccc2c(c1)C=C(CN1CCC(CO)(CCc3ccccc3)CC1)CO2	-8*	i	i	i	i	80*	84*
CC(C)CCNC(=S)Nc1ccc([N+](=O)[O-])cc1	i	i	i	i	i	/	/
OCCOCCn1c(C(CO)Nc2nc(-c3ccc(F)cc3)cs2)nc2ccccc21 (stereo unspecified)	i	i	i	i	i	/	/
NS(=O)(=O)c1ccc(NC(=O)C(=O)NCCC(=O)O)cc1	i	i	i	i	i	/	/
COc1cccc(C2C3CN(C)CC=C3C(C#N)=C(N)C2(C#N)C#N)c1OC (stereo unspecified)	-8*	i	i	i	i	54*	46*
O=C(COc1ccccc1)Nc1cccc(-c2nc3ccccc3[nH]2)c1	-8.1*	i	i	i	i	76*	37*
CC(C)=NOc1nc(N(C)C)nc(N(C)C)n1	i	i	i	i	i	/	/
CN1CCN(c2ncccc2S(=O)(=O)N2CCCCC2)CC1	-12*	i	i	i	i	90*	73*
Cc1cccc(N2C(=O)c3ccc(C(=O)Nc4ccccn4)cc3C2=O)c1	i	i	i	i	i	/	/
CCCCc1nc2cc(Cl)ccc2o1	i	i	i	i	i	/	/
CCOC(=O)C1CCCN(C(=O)c2cc3c(C)nc4ccccc4c3o2)C1 (stereo unspecified)	-9.2*	i	i	i	i	82*	61*
CCCN(CC(=O)Nc1ccccc1C)C(=O)C1CCN(c2ncnc3sc(C)c(C)c23)CC1	-8.7*	i	i	i	i	64*	27*
COc1ccc(C(=O)Nc2ccccc2N2CCN(C(=O)c3ccccc3)CC2)cc1Br	-9.4*	i	i	i	i	64*	26*
SMILES	RGS4 act	RGS4 inh	MrgX1 ag	MrgX1 antagonist	MrgX1 allo act	RGS4 act valid	RGS4 act ctr
CC1CCN(c2ccccc2NC(=O)c2ccc(Br)o2)CC1	-9.4*	i	i	i	i	54*	0
O=Cc1ccc(OCC(=O)N2CCOCC2)cc1	i	i	i	i	i	/	/
CCOc1ccc(Br)cc1CNc1ccc2c(c1)OCCO2	i	i	i	i	i	/	/
CCOC(=O)c1ccc(NC(=O)N2CCc3ccccc3C2)cc1	-8.9*	i	i	i	i	84*	44*
CCC(=O)Nc1nonc1-c1nc2ccccc2n1N(C(=O)CC)C(=O)CC	-8.6*	i	i	i	i	0	0
COc1ccc(C(=O)OC(C)C(=O)Nc2cc(C(F)(F)F)ccc2Cl)c(OC)c1OC (stereo unspecified)	i	i	i	i	i	/	/
CC(=O)Nc1cccc(NC(=O)c2cc(-c3cccnc3)nc3ccc(Cl)cc23)c1	-8.6*	i	i	i	i	46*	0
CCCN1CCN(c2ncnc3scc(C4COc5ccccc5O4)c23)CC1 (stereo unspecified)	-12*	i	i	i	i	92*	62*
O=C(CSc1c2c(nc3ccc(Cl)cc13)CCCC2)NCCCN1CCOCC1	-11*	i	i	i	i	92*	91*
CCCCCCCCCn1c2c(c(=N)c3c1CCC3)CCCC2	-11*	i	/	/	/	92*	95*
CNCCCCOc1ccccc1-c1ccccc1	-8.8*	i	i	i	i	85*	84*
Cc1c(Br)c([N+](=O)[O-])nn1CC(=O)NCc1ccccc1	i	i	i	i	i	/	/
CCOC(=O)c1cc(-c2ccc(F)cc2)n(CCC(=O)NC2CCN(Cc3ccccc3)CC2)c1C	i	i	i	i	i	/	/
Cc1ccc(NC(=O)CC2=NC(=O)C(CC(=O)Nc3ccccc3C)S2)cc1 (stereo unspecified)	i	i	i	i	i	/	/
